# Bioassay records from PubChem BioAssay.
# Most compounds without a hit are left out; they make up all but 3.7% or so of the library.
# EBI2 antag: EBI2 receptor antagonists, beta-arrestin recruitment, primary screen, cell-based, luminescence, 7a,25-OHC stimulation, uHTS; 360,000 tested, 0.81% active; 7a,25-OHC stimulated; G-protein coupled receptor 183 (Homo sapiens), P32249; inhibition, % at 5 µM; AID 651636, 2012; in the data active = inhibition above about 38%;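 also: enzyme fragment complementation signal reports receptor beta-arrestin coupling in cells; 0% = agonist plus DMSO wells and 100% = wells without agonist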
# Target sequence (P32249 whole entry, looked up, the tested form may be a part): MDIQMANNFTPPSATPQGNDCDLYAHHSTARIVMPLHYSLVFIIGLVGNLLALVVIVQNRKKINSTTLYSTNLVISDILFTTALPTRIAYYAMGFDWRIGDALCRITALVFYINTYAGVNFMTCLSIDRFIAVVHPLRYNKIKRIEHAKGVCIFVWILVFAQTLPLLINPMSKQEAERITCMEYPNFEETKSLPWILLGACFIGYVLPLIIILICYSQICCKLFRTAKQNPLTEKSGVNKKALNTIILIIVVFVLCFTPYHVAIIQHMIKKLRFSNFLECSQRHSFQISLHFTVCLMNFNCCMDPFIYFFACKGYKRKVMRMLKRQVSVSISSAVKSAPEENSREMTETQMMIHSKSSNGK
# MC4R antagonist: MC4R antagonists of cAMP signaling, primary screen, cell-based, TR-FRET, antagonist arm of biased-ligand search; Melanocortin receptor 4 (Homo sapiens), P32245; MC4R-expressing cells, MTII-stimulated cAMP, LANCE TR-FRET; inhibition, % at 6.5 µM; 360,000 tested, 0.48% active; AID 540295, 2011;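 active = inhibition above its plate's cutoff, the mean of tested wells on that plate plus 3 SD, cut at about 29% in these data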;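 also: 0% = Melanotan II alone and 100% = Melanotan II plus saturating MCL0020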
# Target sequence (P32245 whole entry, looked up): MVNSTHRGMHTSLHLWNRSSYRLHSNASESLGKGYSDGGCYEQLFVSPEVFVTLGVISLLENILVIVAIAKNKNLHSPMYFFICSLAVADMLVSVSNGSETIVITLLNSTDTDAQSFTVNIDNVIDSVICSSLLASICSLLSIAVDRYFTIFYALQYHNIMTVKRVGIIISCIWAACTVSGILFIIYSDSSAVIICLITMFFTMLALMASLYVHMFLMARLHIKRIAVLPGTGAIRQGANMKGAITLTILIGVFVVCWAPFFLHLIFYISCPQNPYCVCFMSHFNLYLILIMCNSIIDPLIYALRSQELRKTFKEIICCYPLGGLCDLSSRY
#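 Material: human MC4R-expressing U2OS cells. Probe or stimulus: Melanotan II challenge. Dosing: 6.5 µM single dose. Times: 30-min compound, 1-h challenge, 1-h detection, room temperature. Technique: TR-FRET with Eu-cAMP and labeled anti-cAMP, 671 nm. Replication: singlicate.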
# MC4R ag barr: MC4R agonists recruiting beta-arrestin, primary screen, cell-based, luminescence, agonist arm of biased-ligand search. Melanocortin receptor 4 (Homo sapiens), P32245. U2OS MC4R beta-arrestin complementation; percent of melanotan II response, DMSO zero. activation, % at 8.9 µM. 360,000 tested, 0.98% active. AID 540308, 2011;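 active = activation above a per-plate cutoff, the mean activation of sample wells on that plate plus 3 SD, cut at about 8% in these data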
# Exocytosis inh: LAMP-1 surface exposure blockers, TALL-104 cells – cell-based, flow cytometry, MLPCN library, primary screen | TALL-104 LAMP-1 surface exposure; cells stimulated with thapsigargin and PMA | inhibition, % at 10 µM | 360,000 tested, 0.66% active | AID 651702, 2012;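 active = inhibition above about 55%, limit read from the data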
# Myeloid diff 2: induction of myeloid progenitor differentiation, primary screen, cell-based, flow cytometry, MLPCN library | calls only at 10 µM | ER-HoxA9 myeloid progenitors, lysozyme-GFP differentiation | 360,000 tested, 1% active | AID 624256, 2012;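 active = normalized GFP-positive differentiation at or above the plate's own cutoff, the solvent-only control mean plus 3 SD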;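 also: cells exposed to compound for four days before flow analysis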
# EBI2 antag conf: EBI2 antagonist hit retest, beta-arrestin, confirmation, cell-based, single concentration, luminescence, 7a,25-OHC stimulation | shares compounds with EBI2 antag | 7a,25-OHC antagonism | inhibition, % at 5 µM | 2,400 tested, 29% active | AID 651997, 2013;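 active = inhibition of at least 50%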
# EBI2 ag: EBI2 agonist activity of antagonist hits, confirmation, counter-screen for EBI2 antagonist project, cell-based, single concentration, agonist mode, luminescence; shares compounds with EBI2 antag; EBI2-expressing cells, 60 min; 0% vehicle, 100% 7α,25-dihydroxycholesterol control; activation, % at 5 µM; 2,400 tested, under 10 active;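 active = activation of at least 50%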
# bGal counter: E. coli beta-galactosidase enzyme inhibition, confirmation, counter-screen for EBI2 antagonist project, biochemical, luminescence, single concentration; shares compounds with EBI2 antag; purified beta-galactosidase, luminescent Galacton Star, 15 min; inhibition, % at 5 µM; 2,400 tested, 1% active;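 active = replicate-average signal at least 3 plate SD below neutral wells, shown as high inhibition, flagging enzyme-inhibiting false positives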;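 also: 0% = DMSO wells with enzyme and 100% = wells lacking enzyme; higher means stronger loss of beta-gal luminescence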
# The depositor's hits bear a star; i = inactive; u = inconclusive; x = no result shown.
SMILES,EBI2 antag,MC4R antagonist,MC4R ag barr,Exocytosis inh,Myeloid diff 2,EBI2 antag conf,EBI2 ag,bGal counter
Fc1ccc(Nc2nnc(-c3ccncc3)s2)cc1Cl,2.1,10.4,3.2,2.0,i,x,x,x
Cc1cccc(NC(=O)C(C)Sc2ncnc3sccc23)c1 (stereo not given),6.7,3.9,-1.8,1.6,i,x,x,x
CC(C)c1ccc(Nc2ncc3c(n2)CCN(C(=O)Nc2ccc(F)c(Cl)c2)C3)cc1,51.7*,15.0,-3.3,27.3,i,19.9,1.3,3.4
Cc1cc(=O)[nH]c(SCC(=O)Nc2nc3ccccc3s2)n1,-7.6,5.4,-1.8,-0.8,i,x,x,x
Cc1ccccc1CNC(=O)c1csc([C@@H]2C[C@H](O)[C@@H](CO)O2)n1,-1.0,3.6,2.2,0.6,i,x,x,x
CC1CN(c2ncnc3c2c(-c2ccccc2)cn3-c2ccc(F)cc2)CC(C)O1 (stereo not given),75.4*,14.0,-9.9,1.7,i,62.9*,-3.8,54.7*
COc1ccc(-c2csc(C3=C(O)CN(Cc4ccc(S(N)(=O)=O)cc4)C3=N)n2)cc1OC,-2.5,-0.8,-0.6,1.7,i,x,x,x
Cc1cc(C)c(S(=O)(=O)N2CCN(C(=O)c3ccc(-n4nc(C)c(Cl)c4C)cc3)CC2)c(C)c1,94.0*,4.7,-0.5,9.6,i,68.0*,0.1,-10.9
O=S(=O)(c1ccc(Oc2ccc(Cl)cc2)nc1)N1CCOCC1,52.0*,0.1,-0.7,-13.0,i,26.7,0.2,-5.8
CCOC(=O)c1oc2ccc(S(=O)(=O)n3nc(-c4ccc(OC)cc4)cc3N)cc2c1C,0.5,-0.5,-2.0,6.6,u,x,x,x
CCOc1ccc2[nH]c(=O)c(CN(CCN3CCCC3)C(=S)Nc3ccccc3OC)cc2c1,1.0,21.9,0.2,-0.9,i,x,x,x
CC(=O)N(C)c1ccc(NC(=S)Nc2ccc(C(C)C)cc2)cc1,51.5*,-7.1,-2.7,4.7,i,14.7,0.8,5.7
Cc1nc2cc(NC(=O)CCS(=O)(=O)c3ccccc3)ccc2s1,12.5,6.4,6.7,9.6,i,x,x,x
Cc1ccc(Oc2ccc(Oc3ccc(C)cc3)nn2)cc1,91.9*,13.7,5.1,-1.4,i,89.3*,2.8,4.1
CCC1Nc2ncnc(N3CCN(c4ccccc4)CC3)c2N(Cc2ccccc2)C1=O (stereo not given),46.0*,-2.2,-3.8,-12.9,i,68.1*,-2.1,27.6*
OC(COc1ccccc1)CN1CCN(C(c2ccccc2)c2ccccc2)CC1 (stereo not given),59.5*,-1.9,1.8,18.3,i,22.0,-0.4,-7.9
COc1ccc(NC(=O)c2ccc(OC(F)F)cc2)cc1Cl,45.6*,8.8,0.6,1.8,i,53.9*,-1.1,-10.5
CCN(CC(=O)NC1CCCC1)S(=O)(=O)c1ccc(F)cc1,-2.7,15.3,-1.4,4.2,i,x,x,x
OCCN1CCN(c2ncnc3c2c(-c2ccccc2)cn3-c2ccc(F)cc2)CC1,46.4*,5.5,-8.1,15.9,i,42.2,-2.6,32.4*
C=CCNC(=S)Nc1ccc(N(C)C)cc1,-6.4,-0.5,-1.0,6.0,i,x,x,x
CCN1CCc2c(sc(NC(=O)Cc3ccccc3)c2C(N)=O)C1,-6.7,-5.7,-0.4,0.0,i,x,x,x
Cc1ccc(OCC(O)CNS(=O)(=O)c2ccccc2C(=O)N2CCCCC2)cc1 (stereo not given),46.5*,8.4,-1.1,-3.7,i,6.6,-0.6,-12.8
Cc1c(C(=O)Nc2ccc(Nc3ccccc3)cc2)cccc1[N+](=O)[O-],10.2,-1.2,-1.6,20.8,i,x,x,x
Cc1ccc(/C=C/C(=O)c2ccc(N3CCOCC3)cc2)s1,64.8*,0.5,-1.9,1.9,i,43.2,-0.9,-9.2
CCOC(=O)c1c(C)nc(C)c(C(=O)OCC)c1-c1cccc([N+](=O)[O-])c1,58.9*,-4.7,-1.5,-10.3,i,34.6,0.3,7.3
SMILES,EBI2 antag,MC4R antagonist,MC4R ag barr,Exocytosis inh,Myeloid diff 2,EBI2 antag conf,EBI2 ag,bGal counter
O=C(NCCc1c[nH]c2ccccc12)c1ccc(Cl)cc1,59.6*,12.3,0.5,-3.9,i,34.0,-1.1,-7.3
COCCCn1c(=O)/c(=C\c2ccccc2OC(F)F)s/c1=C(/C#N)C(=O)NC(C)C,60.0*,4.6,1.2,3.0,i,50.6*,0.4,-0.3
COc1ccc(C(=O)CSc2nnc(CN3CCCCC3)n2-c2ccc(Cl)cc2)cc1OC,10.6,11.3,2.3,-3.9,i,x,x,x
COc1ccc(OCc2nc(C#N)c(N3CCN(c4ccc(OC)cc4)CC3)o2)cc1,43.6*,1.9,0.3,-2.9,i,42.6,0.1,-0.4
O=C1NC(Cc2ccccc2)c2nc3cc(F)c(F)cc3c(=O)n2-c2cc3ccccc3cc21 (stereo not given),44.5*,4.1,0.4,-1.4,i,19.5,-1.6,-9.7
O=C(c1cc2ccccc2o1)N1CCN(S(=O)(=O)c2c(F)cccc2F)CC1,63.3*,-2.1,-0.6,-1.0,i,42.5,-0.1,4.6
C[C@@H]1CN([C@H](C)CO)C(=O)CCCn2nncc2CO[C@@H]1CN(C)S(C)(=O)=O,-3.4,1.3,0.6,-4.5,i,x,x,x
CC1CCCCN1C(=O)c1ccc(OC2CCN(S(=O)(=O)N(C)C)CC2)cc1 (stereo not given),0.5,14.0,-3.0,-5.4,i,x,x,x
COc1ccccc1CC(=O)N(CCC1=CCCCC1)c1c(N)n(Cc2ccccc2)c(=O)[nH]c1=O,13.0,6.0,-4.2,-5.6,i,x,x,x
Cc1ccc2c(c1)[C@H]1[C@H](CO2)[C@H](c2ccccc2)[C@]2(C)C(=O)N(Cc3ccc(Cl)cc3)CC(=O)N12,47.8*,12.9,-0.1,12.1,i,30.8,-1.3,-9.2
O=C(CSc1nc2ccc(Nc3nc(N4CCCC4)nc(N4CCCC4)n3)cc2s1)NCc1ccco1,48.9*,6.8,-1.2,-4.5,i,17.6,-0.8,-10.5
Cc1cccc(OCC(=O)NC2CCCc3ccccc32)c1C (stereo not given),57.5*,1.4,1.3,-17.0,i,58.2*,-1.2,-20.9
CC(C)(C)NS(=O)(=O)c1ccc(/C=C/C(=O)O)cc1,-14.1,6.9,-1.0,-3.3,i,x,x,x
